Screening results deposited in PubChem by several laboratories.
A selection: hits, their analogues and other compounds. The true share with any hit is near 1.5%.
EBNA-1 inh: blocks EBNA-1 binding to DNA | EBNA-1 DNA binding, fluorescence polarization | inhibition, % at 14.8 µM | 300,000 compounds, 0.34% hits; in the data active means inhibition above about 28%
LANA-H2A inh: blocks KSHV LANA binding to histone H2A/H2B | cell-free LANA-H2A/H2B peptide, fluorescence polarization | Q9QR71 | inhibition, % (test concentration not listed) | 320,000 compounds, 0.6% hits; in the data active means inhibition mostly above about 10%, no sharp cut-off; inactive means mostly below about 6.7%
ZTA DNA inh: ZTA (EBV) inhibition in EBNA-1 counter-screen | inhibition, % at 11 µM | 320,000 compounds, 0.15% hits | ZTA-DNA binding, fluorescence polarization; in the data active means inhibition above about 33%
Target sequence (P03206 whole entry, looked up): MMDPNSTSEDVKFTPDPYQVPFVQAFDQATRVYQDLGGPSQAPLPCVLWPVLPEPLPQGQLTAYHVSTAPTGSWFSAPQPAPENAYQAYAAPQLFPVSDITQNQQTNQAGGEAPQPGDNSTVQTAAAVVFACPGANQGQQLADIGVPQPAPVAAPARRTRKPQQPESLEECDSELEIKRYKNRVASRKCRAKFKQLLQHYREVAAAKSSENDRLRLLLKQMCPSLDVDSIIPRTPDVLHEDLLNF
HNF4A DNA FP: change in binding of human HNF4 alpha to DNA; 360,000 compounds, 0.3% hits; activity change, % at 10 µM; HNF4a-FITC DNA binding, fluorescence polarization, 1 h; AID 1224865; in the data active means activity change above about 30%, passing the limit was not always enough
CSN deneddyl inh: CSN deneddylation inhibition | Q92905 | Purified CSN, SCF-Nedd8-OG deneddylation, fluorescence polarization | inhibition, % at 12.5 µM | 360,000 compounds, 0.38% hits;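 active means pattern-corrected inhibition above about 35%, with an unprinted fluorescence ratio check between 0.5 and 1.5, limit read from the data, passing the limit was not always enough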;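 further: 0% = enzyme with substrate and 100% = substrate without enzyme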
Target sequence (Q92905 whole entry, looked up, one chain of several): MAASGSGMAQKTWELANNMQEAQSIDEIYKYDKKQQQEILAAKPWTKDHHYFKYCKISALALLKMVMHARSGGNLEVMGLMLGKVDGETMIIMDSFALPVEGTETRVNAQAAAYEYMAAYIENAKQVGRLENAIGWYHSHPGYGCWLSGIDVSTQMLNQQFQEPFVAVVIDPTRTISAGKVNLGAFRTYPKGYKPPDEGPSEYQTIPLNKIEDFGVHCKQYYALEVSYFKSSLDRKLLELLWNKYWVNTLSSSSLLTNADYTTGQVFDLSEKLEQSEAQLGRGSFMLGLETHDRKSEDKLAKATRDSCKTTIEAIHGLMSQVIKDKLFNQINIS
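Schedule: reaction 90 min, room temperature / Assay system: HEK293T-derived human Csn5 enzyme / Input: Csn5 at 0.24 nM final / Measure: inhibition of Csn5 cleavage, % / Control set: substrate-only high control, full reaction low control / Technique: fluorescence polarization of the substrate / Buffer or medium: Tris/NaCl/DTT buffer, pH 7.5 / Reagent: SCFSkp2-Nedd8OG substrate at 10 nM final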
Bfl-1 A1 inh: inhibitors of the anti-apoptotic protein A1, read as caspase activation | MEF A1-2A-BIM cells, Caspase-Glo 3/7 luminescence, 3 h; percent of clofoctol response, vehicle zero | caspase activation, % (concentration not given with the values) | 330,000 compounds, 0.066% hits;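 active means over half of replicate activation scores above 10%, or exactly half above 10 with the replicate mean above 10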
Starred values were filed as active, the others as inactive; nt = not tested or not shown; + = active, no number.

SMILES	EBNA-1 inh	LANA-H2A inh	ZTA DNA inh	HNF4A DNA FP	CSN deneddyl inh	Bfl-1 A1 inh
COc1ccc(Oc2cc(NC(=O)c3nn(C)cc3[N+](=O)[O-])cc([N+](=O)[O-])c2)cc1	9.3	-2.5	4.6	5.6	-0.8	13.5*
O=C(NC1CCCCC1)N1Cc2cc(-c3cccc(F)c3)ccc2-n2nncc2C1	nt	nt	nt	4.9	144.5*	nt
O=C1C(=O)c2cccc3cccc1c23	-9.8	10.3	-11.9	0.7	-3.6	0.3
COc1ccc(CCn2c(O)c(C=Nc3ccc(F)cc3)c(=O)[nH]c2=O)cc1OC	-2.2	14.6*	-15.4	1.8	7.7	-0.1
CN(C)N=O	nt	48.8*	-18.9	-3.5	6.0	0.3
CCN1C(=O)/C(=C/c2ccc3c(c2)CCN3CCCCl)C(=O)NC1=S	7.1	1.0	5.0	-24.1	18.1	1.1
O=C1NC(=O)N(Cc2ccc(F)cc2)C(=O)/C1=C\c1ccoc1	13.9	-9.1	3.4	59.7*	149.5	-0.1
CCCCCCCCCCOC(=O)CCN1CC1	nt	nt	nt	-7.1	1.3	nt
COC(=O)C1=C(c2ccc(OC(F)(F)F)cc2)C[C@@H]2CC[C@H]1N2C(=O)N1CCC(O)CC1	nt	0.4	5.3	-4.9	1.1	0.0
Cn1cc(C(=O)OCC(=O)Nc2ccccc2)c2ccccc21	nt	89.8*	-2.1	-3.1	0.7	1.1
CN1/C(=C\C=C\C2=[N+](C)c3ccc4ccccc4c3C2(C)C)C(C)(C)c2ccccc21	100.6*	-37.5	+	nt	nt	-1.5
CC(C)(C)N1C(=O)NC(=O)/C(=C\c2ccc3c(c2)CCN3CCCCl)C1=O	-1.1	1.9	7.0	16.9	39.0*	-0.2
Cn1cc(/C=C2\C(=O)NC(=O)N(c3ccccc3)C2=O)c2ccccc21	12.7	-10.5	-1.8	154.0	-2.9	0.5
CCCC(=O)OCC[N+](C)(C)C	12.5	19.8*	4.6	4.7	-1.8	1.6
CCCCCC1(C(C)C)C(=O)NC(=S)NC1=O	nt	nt	nt	-3.4	-4.8	nt
CCN1C(=O)NC(=O)/C(=C\c2cn(CC(=O)N3CCCCC3C)c3ccccc23)C1=O (stereo not drawn)	1.7	33.3*	19.8	232.0	-0.2	1.4
O=C(O)Cn1cc(C=C2C(=O)NC(=O)NC2=O)c2ccccc21	-0.7	6.2	2.6	1.2	6.9	0.3
O=C(C1CCCN(S(=O)(=O)c2cccc3nsnc23)C1)N1CCC2(CC1)OCCO2 (stereo not drawn)	-6.3	45.2*	-3.3	nt	nt	0.6
Cc1cc(C(=O)OCC(=O)Nc2cccc(F)c2)c(C)n1C1CC1	nt	+	-4.7	3.1	0.4	0.7
N=Cc1c(O)n(-c2ccc(C34CC5CC(CC(C5)C3)C4)cc2)c(=O)[nH]c1=O	28.7*	-1.5	21.2	14.8	6.7	0.0
C(=NC1CCCCC1)c1c[nH]c2ccccc12	nt	nt	nt	7.0	4.8	nt
CS(=O)(=O)c1ccc(C2=C(CNC(=O)c3ccc([N+](=O)[O-])cc3)[C@H]3CC[C@@H](C2)N3CCOc2ccccc2)cc1	nt	nt	nt	-2.3	2.8	nt
Cc1cccc(N2C(=O)NC(=O)/C(=C/c3ccc([N+](=O)[O-])o3)C2=O)c1	18.3	2.2	37.4*	nt	nt	-0.4
COC(=O)C1=C(c2ccc3ccccc3c2)C[C@@H]2CC[C@H]1N2C(=O)NC1CC1	nt	-0.3	-7.5	1.9	-0.3	0.3
COC(C)(C)CCCC(C)C/C=C/C(C)=C/C(=O)OC(C)C (stereo not drawn)	nt	-1.3	0.2	-1.2	4.2	-0.7
SMILES	EBNA-1 inh	LANA-H2A inh	ZTA DNA inh	HNF4A DNA FP	CSN deneddyl inh	Bfl-1 A1 inh
COC(=O)C1=C(c2ccc3ccccc3c2)C[C@@H]2CC[C@H]1N2C(=O)N1CCCCC1	nt	-2.1	-15.9	-3.0	1.8	-0.5
Cc1ccc(N2C(=O)NC(=O)/C(=C\c3ccoc3)C2=O)cc1	-0.4	-2.1	4.5	18.9	57.8*	-0.4
O=C(Cn1cc(C=C2C(=O)NC(=O)NC2=O)c2ccccc21)NCC1CCCO1 (stereo not drawn)	1.1	17.5*	12.2	-0.5	2.3	-0.4
CCOC(=O)C1(c2ccccc2)CCN(CCC(C#N)(c2ccccc2)c2ccccc2)CC1	-1.7	-2.6	7.4	1.8	-6.0	0.9
CN1C(=O)C(=Cc2ccc(N3CCOCC3)o2)C(=O)N(C)C1=S	0.3	-8.9	4.6	86.6*	175.7	0.0
CCOP(=O)(/C=C(\Cl)c1ccccc1)C(O)c1ccc(F)cc1 (stereo not drawn)	0.8	2.7	6.9	-2.1	-0.7	-0.3
Cn1cccc1/C=C1\C(=O)NC(=O)N(Cc2ccco2)C1=O	nt	nt	nt	-25.4	54.0	nt
Cc1cccc(C)c1-n1nnnc1C(c1cccs1)N1CCC(n2c(=O)[nH]c3ccccc32)CC1 (stereo not drawn)	nt	nt	nt	11.2	67.7*	nt
CCN1CCN(C(=O)COc2ccc(S(=O)(=O)NC(C)C)cc2)CC1	4.9	-3.0	-4.3	-1.5	-5.6	0.3
c1ccc(OCC2CO2)cc1 (stereo not drawn)	nt	-10.5	-2.8	1.9	0.0	0.3
Cc1cc(Oc2cc(NN3CCCCC3)c([N+](=O)[O-])cc2[N+](=O)[O-])ccc1[N+](=O)[O-]	8.5	2.9	-9.4	5.0	-0.9	-0.3
CC(C)CC12CN3CCN(CC(C3)C1O)C2 (stereo not drawn)	8.2	0.7*	2.9	-1.2	-1.7	0.7
C=CCN1C(=O)NC(=O)/C(=C/C=C/c2ccccc2)C1=O	nt	nt	nt	20.0	2.8	nt
Cn1c(O)c(/C=C/C=Nc2ccccc2)c(=O)n(C)c1=O	-8.6	-4.7	-8.3	85.5*	56.5*	-0.5
Cn1c(O)c(C=Nc2ccccc2)c(=O)n(C)c1=O	14.3	0.5	7.6	0.6	-4.7	0.0
CC(=O)OC(C)(C)/C=C/C(=O)[C@](C)(O)C1[C@H](O)C[C@@]2(C)C3CC=C4C(C[C@H](O)C(=O)C4(C)C)[C@]3(C)C(=O)C[C@]12C (stereo partly drawn)	nt	7.8	nt	1.0	6.0	20.7*
C=CCN1C(=O)/C(=C\c2ccc(N3CCOCC3)o2)C(=O)NC1=S	2.6	-10.3	-13.6	56.0*	112.2	1.1
CC1(O)CCN2C(=O)CCc3cccc1c32 (stereo not drawn)	nt	11.8*	-1.1	-6.7	-4.0	0.4
CC(C)(O)C(=O)Nc1ccc([N+](=O)[O-])c(C(F)(F)F)c1	nt	19.9*	-8.7	2.2	0.9	0.3
C#C[C@]1(O)CC[C@H]2[C@@H]3CCC4=Cc5nc6nc7ccccc7n6cc5C[C@]4(C)[C@H]3CC[C@@]21C	-2.1	-1.9	15.5	10.0	14.4	-0.5
CN1CCN(C(=O)COc2ccc(S(=O)(=O)Nc3ccc(F)cc3)cc2)CC1	-0.9	-3.5	-11.4	43.0*	2.4	0.4
c1ccc(-c2[nH]c[n+](CC3CO3)c2-c2ccccc2)cc1 (stereo not drawn)	11.5	0.6	40.4*	nt	nt	0.5
COc1ccc(Cn2c(N)c(C(=O)NCc3ccco3)c3nc4ccccc4nc32)cc1OC	2.6	-8.1	-7.1	10.6	57.2*	0.8
CC(=O)O[C@H]1C[C@@H]2CC[C@@H]3[C@H](CC[C@]4(C)C(=O)CC[C@@H]34)[C@@]2(C)C[C@@H]1OC(C)=O	-3.7	-2.9	3.6	4.1	2.8	0.6
